Experimental findings from ChEMBL document CHEMBL3124838, “Discovery of 6-aryl-azabenzimidazoles that inhibit the TBK1/IKK-ε kinases” (Bioorg Med Chem Lett, 2014) are described below.

Each structure is given as a SMILES string. Where only a bound is given, the exact number is not on record here.

The target in assay [1] is T1, Aurora kinase C (Homo sapiens) (UniProt Q9UQB9).
T1 sequence (whole entry): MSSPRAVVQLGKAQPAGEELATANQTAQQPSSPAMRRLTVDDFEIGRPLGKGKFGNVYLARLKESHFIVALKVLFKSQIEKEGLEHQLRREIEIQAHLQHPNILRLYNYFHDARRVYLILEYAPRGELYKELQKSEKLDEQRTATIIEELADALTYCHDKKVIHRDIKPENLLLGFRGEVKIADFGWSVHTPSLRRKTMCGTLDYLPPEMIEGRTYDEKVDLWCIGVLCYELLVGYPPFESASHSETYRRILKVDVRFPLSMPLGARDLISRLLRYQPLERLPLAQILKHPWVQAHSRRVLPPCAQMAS
Briefly: Inhibition of human Aurora-C assessed as residual activity at 1 uM relative to control.

The target of assay [2] is Fibroblast growth factor receptor 1 (Homo sapiens) (UniProt P11362). Briefly: Inhibition of human FGFR1 assessed as residual activity at 1 uM relative to control.
The species entered for the next assay is Homo sapiens. Briefly: Inhibition of human PKA assessed as residual activity at 1 uM relative to control.
In assay [3] the target is Glycogen synthase kinase-3 beta (Homo sapiens) (UniProt P49841). Briefly: Inhibition of human GSK3beta assessed as residual activity at 1 uM relative to control.
Assay [4] deals with T2, Inhibitor of nuclear factor kappa-B kinase subunit epsilon (Homo sapiens, UniProt Q14164).
T2 sequence (Q14164 whole entry): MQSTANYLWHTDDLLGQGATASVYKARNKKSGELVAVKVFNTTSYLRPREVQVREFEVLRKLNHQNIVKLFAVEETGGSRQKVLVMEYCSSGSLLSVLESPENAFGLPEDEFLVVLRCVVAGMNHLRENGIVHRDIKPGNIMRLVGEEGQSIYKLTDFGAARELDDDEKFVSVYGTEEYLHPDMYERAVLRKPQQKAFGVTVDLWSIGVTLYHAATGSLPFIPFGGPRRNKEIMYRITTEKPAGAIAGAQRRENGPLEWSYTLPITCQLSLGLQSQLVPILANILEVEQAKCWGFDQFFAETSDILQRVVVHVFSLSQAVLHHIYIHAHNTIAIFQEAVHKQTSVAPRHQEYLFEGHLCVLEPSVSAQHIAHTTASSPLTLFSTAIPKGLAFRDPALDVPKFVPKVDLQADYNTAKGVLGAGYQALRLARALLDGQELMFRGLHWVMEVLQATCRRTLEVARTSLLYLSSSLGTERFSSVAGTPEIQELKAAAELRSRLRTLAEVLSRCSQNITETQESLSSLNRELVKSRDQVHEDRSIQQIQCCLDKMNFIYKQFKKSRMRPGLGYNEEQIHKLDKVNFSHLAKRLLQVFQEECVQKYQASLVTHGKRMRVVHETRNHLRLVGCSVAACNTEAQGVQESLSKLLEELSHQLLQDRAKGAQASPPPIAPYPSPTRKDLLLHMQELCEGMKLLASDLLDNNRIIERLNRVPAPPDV
Briefly: Inhibition of IKK-epsilon (unknown origin) using 5FAM-AKELDQGSLCTpSFVGTLQ-NH2 as substrate by microfluidic mobility shift assay. An outline of the steps:
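Recombinant IKK-ε (4 nM) in HEPES buffer with 1.5 µM 5FAM-labelled peptide substrate, ATP at its K_M, and 10 mM MgCl2. The 10-point titration used half-log serial dilutions. Reactions ran at room temperature for a set time, were quenched with EDTA-containing HEPES, and were read by microfluidic mobility shift. Percent inhibition came from the ratio of phosphorylated to total peptide.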

Assay [5] deals with Serine/threonine-protein kinase MARK1 (Homo sapiens) (UniProt Q9P0L2). The assay can be described thus: Inhibition of human MARK1 assessed as residual activity at 1 uM relative to control.
Assay [6] has as its target Rho-associated protein kinase 2 (Homo sapiens) (UniProt O75116). The assay can be described thus: Inhibition of human ROCK-2 assessed as residual activity at 1 uM relative to control.
Assay [7] has as its target Myosin light chain kinase, smooth muscle (Homo sapiens) (UniProt Q15746). The assay can be described thus: Inhibition of human MLCK assessed as residual activity at 1 uM relative to control.
Assay [8] addresses Phosphatidylinositol 4-phosphate 5-kinase type-1 gamma (Homo sapiens) (UniProt O60331). Briefly: Inhibition of human PIP5K1gamma assessed as residual activity at 1 uM relative to control.
For another assay, the target named is Aurora kinase B (Homo sapiens, UniProt Q96GD4). Briefly: Inhibition of human Aurora-B assessed as residual activity at 1 uM relative to control.
Assay [9] has as its target Macrophage colony-stimulating factor 1 receptor (Homo sapiens) (UniProt P07333). Briefly: Inhibition of human FMS assessed as residual activity at 1 uM relative to control.
Assay [10] deals with Cyclin-dependent kinase 2 (Homo sapiens, UniProt P24941). The assay can be described thus: Inhibition of CDK2 (unknown origin).
Assay [11] concerns the target T3, Interleukin-1 receptor-associated kinase 4 (Homo sapiens) (UniProt Q9NWZ3).
T3 sequence (whole entry): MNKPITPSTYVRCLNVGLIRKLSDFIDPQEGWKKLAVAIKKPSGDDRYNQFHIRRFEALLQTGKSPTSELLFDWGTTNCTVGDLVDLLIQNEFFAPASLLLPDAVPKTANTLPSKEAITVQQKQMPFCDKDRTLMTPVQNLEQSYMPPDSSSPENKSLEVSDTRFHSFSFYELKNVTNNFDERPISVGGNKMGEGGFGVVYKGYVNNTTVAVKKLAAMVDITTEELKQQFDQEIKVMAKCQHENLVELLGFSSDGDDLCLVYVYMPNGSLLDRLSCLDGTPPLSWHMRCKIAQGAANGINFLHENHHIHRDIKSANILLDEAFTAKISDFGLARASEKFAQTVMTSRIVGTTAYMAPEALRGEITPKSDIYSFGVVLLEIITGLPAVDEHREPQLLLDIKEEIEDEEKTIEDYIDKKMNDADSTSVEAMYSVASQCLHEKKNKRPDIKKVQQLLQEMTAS
The assay can be described thus: Inhibition of human IRAK4 assessed as residual activity at 1 uM relative to control.

Phosphatidylinositol 4-phosphate 5-kinase type-1 gamma (Homo sapiens), sequence (O60331 whole entry): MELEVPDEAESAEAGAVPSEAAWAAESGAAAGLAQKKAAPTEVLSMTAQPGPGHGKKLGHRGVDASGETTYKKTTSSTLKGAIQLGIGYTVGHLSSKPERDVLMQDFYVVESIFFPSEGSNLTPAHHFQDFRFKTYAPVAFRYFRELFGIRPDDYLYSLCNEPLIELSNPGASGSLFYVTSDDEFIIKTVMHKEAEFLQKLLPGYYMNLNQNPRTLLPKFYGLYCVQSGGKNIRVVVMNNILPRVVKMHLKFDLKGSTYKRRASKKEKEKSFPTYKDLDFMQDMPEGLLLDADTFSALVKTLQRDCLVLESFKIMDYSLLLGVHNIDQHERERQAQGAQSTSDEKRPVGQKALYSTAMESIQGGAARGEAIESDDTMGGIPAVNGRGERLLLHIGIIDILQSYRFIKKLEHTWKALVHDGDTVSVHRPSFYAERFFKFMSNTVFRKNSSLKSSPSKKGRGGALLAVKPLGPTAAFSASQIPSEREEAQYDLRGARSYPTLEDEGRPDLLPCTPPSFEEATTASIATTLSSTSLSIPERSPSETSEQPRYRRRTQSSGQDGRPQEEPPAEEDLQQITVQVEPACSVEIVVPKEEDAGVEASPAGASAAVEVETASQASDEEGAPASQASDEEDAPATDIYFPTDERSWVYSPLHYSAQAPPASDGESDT
Serine/threonine-protein kinase MARK1 (Homo sapiens), sequence (Q9P0L2 whole entry, looked up): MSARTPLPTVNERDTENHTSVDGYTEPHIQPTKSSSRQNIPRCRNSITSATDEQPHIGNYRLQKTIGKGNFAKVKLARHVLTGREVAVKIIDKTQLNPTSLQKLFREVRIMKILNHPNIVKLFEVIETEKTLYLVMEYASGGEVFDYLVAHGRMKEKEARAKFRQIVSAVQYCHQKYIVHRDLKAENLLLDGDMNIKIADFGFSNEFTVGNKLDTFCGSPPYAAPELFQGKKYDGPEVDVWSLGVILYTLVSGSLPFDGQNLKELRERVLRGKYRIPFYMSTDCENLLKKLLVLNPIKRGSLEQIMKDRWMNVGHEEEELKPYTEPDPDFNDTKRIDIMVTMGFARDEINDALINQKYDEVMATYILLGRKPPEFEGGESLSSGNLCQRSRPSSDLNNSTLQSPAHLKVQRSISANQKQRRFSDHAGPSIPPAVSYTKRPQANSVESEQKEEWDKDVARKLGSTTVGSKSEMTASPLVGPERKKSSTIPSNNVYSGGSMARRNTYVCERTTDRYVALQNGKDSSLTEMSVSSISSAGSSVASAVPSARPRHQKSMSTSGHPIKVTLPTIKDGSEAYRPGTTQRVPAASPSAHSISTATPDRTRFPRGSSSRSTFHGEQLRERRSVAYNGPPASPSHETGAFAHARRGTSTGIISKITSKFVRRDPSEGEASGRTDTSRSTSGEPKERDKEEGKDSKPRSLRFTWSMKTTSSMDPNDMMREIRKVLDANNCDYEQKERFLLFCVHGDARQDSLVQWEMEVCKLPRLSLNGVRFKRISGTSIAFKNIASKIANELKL
Macrophage colony-stimulating factor 1 receptor (Homo sapiens), sequence (P07333 whole entry): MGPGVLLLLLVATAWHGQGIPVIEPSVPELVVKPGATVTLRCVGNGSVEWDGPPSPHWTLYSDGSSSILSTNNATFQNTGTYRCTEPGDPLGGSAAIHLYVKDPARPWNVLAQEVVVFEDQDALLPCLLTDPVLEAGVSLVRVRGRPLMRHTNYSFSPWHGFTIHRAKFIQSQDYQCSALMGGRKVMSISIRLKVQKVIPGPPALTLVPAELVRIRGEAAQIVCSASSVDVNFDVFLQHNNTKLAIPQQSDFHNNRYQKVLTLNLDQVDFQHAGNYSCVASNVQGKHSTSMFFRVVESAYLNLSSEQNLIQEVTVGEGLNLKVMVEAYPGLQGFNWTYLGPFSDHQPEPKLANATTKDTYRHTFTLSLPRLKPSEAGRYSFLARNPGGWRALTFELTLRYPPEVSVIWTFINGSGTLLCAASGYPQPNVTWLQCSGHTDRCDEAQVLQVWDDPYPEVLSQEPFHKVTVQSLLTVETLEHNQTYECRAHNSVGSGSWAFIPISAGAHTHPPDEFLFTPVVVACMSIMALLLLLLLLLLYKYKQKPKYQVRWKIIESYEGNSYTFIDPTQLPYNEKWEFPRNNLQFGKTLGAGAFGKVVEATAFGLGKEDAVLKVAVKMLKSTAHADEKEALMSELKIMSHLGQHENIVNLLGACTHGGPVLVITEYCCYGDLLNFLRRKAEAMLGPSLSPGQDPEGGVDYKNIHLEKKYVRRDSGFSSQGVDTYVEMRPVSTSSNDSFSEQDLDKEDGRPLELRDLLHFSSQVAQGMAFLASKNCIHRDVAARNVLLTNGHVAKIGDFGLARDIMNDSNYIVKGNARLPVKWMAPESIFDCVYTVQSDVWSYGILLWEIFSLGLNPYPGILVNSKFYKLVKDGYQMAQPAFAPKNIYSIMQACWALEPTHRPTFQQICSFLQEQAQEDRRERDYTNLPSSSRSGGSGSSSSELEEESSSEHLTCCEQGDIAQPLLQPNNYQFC
Rho-associated protein kinase 2 (Homo sapiens), sequence (O75116 whole entry, looked up): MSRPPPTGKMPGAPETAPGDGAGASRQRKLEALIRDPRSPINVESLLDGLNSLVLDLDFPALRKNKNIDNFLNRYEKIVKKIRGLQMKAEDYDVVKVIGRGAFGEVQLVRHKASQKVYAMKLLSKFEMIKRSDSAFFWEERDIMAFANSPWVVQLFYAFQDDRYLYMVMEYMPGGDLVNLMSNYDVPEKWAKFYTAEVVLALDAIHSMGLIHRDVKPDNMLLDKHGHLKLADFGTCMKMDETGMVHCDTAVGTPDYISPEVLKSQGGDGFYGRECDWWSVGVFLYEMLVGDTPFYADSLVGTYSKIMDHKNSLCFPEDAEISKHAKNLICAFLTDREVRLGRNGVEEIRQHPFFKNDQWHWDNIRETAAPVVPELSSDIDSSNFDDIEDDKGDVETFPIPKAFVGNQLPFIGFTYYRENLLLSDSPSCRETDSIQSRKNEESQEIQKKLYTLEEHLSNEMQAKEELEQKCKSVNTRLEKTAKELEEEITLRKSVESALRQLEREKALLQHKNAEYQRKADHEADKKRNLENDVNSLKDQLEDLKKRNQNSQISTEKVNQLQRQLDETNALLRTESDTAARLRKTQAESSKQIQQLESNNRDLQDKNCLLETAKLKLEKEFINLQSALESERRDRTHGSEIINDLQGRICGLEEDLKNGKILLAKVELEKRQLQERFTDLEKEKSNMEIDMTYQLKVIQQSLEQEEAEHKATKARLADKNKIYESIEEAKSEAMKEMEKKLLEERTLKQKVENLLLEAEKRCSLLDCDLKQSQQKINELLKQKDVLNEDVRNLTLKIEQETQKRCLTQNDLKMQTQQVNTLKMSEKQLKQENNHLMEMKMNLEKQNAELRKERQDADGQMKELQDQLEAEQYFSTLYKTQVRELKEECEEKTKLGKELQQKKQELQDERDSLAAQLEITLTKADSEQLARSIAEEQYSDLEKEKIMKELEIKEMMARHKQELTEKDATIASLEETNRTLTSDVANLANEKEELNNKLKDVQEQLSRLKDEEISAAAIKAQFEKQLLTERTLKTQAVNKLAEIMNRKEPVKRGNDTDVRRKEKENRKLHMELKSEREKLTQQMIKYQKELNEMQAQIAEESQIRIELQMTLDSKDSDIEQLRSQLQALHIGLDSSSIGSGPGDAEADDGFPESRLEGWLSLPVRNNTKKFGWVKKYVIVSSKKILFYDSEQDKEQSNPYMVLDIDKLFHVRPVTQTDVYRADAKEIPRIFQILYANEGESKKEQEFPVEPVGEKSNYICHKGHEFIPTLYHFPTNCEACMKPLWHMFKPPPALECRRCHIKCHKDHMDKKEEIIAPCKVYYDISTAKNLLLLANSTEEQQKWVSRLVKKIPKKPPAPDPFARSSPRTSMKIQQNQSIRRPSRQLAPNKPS
Aurora kinase B, sequence (Q96GD4 whole entry): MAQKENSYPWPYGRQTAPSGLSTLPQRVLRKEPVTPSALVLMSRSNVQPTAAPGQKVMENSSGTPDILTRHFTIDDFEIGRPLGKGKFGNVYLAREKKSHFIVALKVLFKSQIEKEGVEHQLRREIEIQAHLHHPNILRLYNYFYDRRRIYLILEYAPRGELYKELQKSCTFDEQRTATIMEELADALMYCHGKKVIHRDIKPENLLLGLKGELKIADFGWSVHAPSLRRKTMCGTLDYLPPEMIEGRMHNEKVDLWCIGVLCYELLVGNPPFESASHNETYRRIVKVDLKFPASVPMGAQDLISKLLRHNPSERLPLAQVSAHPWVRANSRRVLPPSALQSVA
Glycogen synthase kinase-3 beta (Homo sapiens), sequence (P49841 whole entry, looked up): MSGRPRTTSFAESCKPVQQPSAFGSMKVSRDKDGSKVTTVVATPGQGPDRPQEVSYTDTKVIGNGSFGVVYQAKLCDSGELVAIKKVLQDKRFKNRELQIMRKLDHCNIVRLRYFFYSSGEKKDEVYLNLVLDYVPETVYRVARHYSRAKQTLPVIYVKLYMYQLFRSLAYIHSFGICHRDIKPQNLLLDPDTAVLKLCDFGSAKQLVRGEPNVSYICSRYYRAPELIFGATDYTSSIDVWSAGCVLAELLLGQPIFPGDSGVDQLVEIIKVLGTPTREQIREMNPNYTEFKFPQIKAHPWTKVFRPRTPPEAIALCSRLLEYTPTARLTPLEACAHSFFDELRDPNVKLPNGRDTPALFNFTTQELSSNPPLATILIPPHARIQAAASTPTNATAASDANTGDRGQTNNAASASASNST

For `COc1ccc(-c2nc3cc(-c4csc(C(=O)NCC(C)(C)C)c4)cnc3[nH]2)cc1`, the Activity in assay [1] came out at 76%; in assay [2] it was 94%; in the assay listed under Homo sapiens, 82%; in assay [3], 106%; in assay [5], 58%; in [6], 108%. Also, the Activity in [7] is 95%; in assay [8], 86%; on Aurora kinase B, 75%; in assay [9], 70%; in assay [11], 81%. Moreover, the IC50 was 497 nM in [4] and over 30 µM in assay [10].
Turning to `COc1ccc(-c2nc3cc(-c4csc(C(=O)NCCC(C)C)c4)cnc3[nH]2)cc1`, the Activity in assay [1] was found to be 77%; in [2], 91%; in the assay filed under Homo sapiens, 97%; in assay [3] it was 83%; in [5] it was 61%; in assay [6], 102%. Moreover, the Activity was 106% in [7]; 93% in assay [8]; 78% at Aurora kinase B; 70% in [9]; 81% in assay [11]. Further, the IC50 in assay [4] is 1750 nM; in [10] it was over 30 µM.
For the molecule `COc1ccc(-c2nc3cc(-c4csc(C(=O)NCC(C)C)c4)cnc3[nH]2)cc1`, the Activity turned out to be 76% in [1]; 70% in assay [2]; 89% in the assay filed under Homo sapiens; 102% in assay [3]; 48% in assay [5]; 108% in assay [6]. Besides, the Activity stood at 100% in assay [7]; 88% in assay [8]; 43% on Aurora kinase B; 63% in assay [9]; 75% in [11]. Further, the IC50 in assay [4] was 273 nM; in [10], over 30 µM.

For orientation: IC50 means the concentration that gives 50% inhibition.
